Test results published in ChEMBL document CHEMBL1124174, “Substituted benzamides. 1. Potential nondopaminergic antagonists of chemotherapy-induced nausea and emesis” (J Med Chem, 1988).
“And” between values parts separate entries of the source, which are not always exact repeats. Equal values may be shown once. Blank lines part the entries; values can stand above or below the compound they belong to.

Legend:
Canis familiaris [1] = experiment: In vivo antagonism of cisplatin-induced emesis in dog measured as percentage protection for twice the dose of 0.2 mg/kg in 4 dogs; assay type: functional, Canis lupus familiaris
How it was run: (§1)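 Nonfasted mature male or female beagles were dosed sc twice, 30 min before and 120 min after cisplatin (3 mg/kg iv; 3 mg/mL in warm 0.9% saline, used immediately). Emesis was observed up to 5 h; events within 2 min counted as one episode. Results were given as mean emetic episodes and % protection versus a dynamic control (historical and concurrent saline means pooled). t test versus saline.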

Canis familiaris [2] = experiment: In vivo antagonism of cisplatin-induced emesis in dog measured as percentage protection for twice the dose of 0.8 mg/kg in 3 dogs; assay type: functional, Canis lupus familiaris; how it was run: as §1
Canis familiaris [3] = experiment: Protection against cisplatin-induced emesis in dog measured as percentage protection for twice the dose of 0.2 mg/kg; assay type: functional, Canis lupus familiaris
Canis familiaris [4] = experiment: Protection against cisplatin-induced emesis in dog measured as percentage protection for twice the dose of 0.8 mg/kg and in 3 dogs(1 protected); assay type: functional, Canis lupus familiaris
Canis familiaris [5] = experiment: Protection against cisplatin-induced emesis in dog measured as percentage protection for twice the dose of 2.5 mg/kg and in 4 dogs(2 protected); assay type: functional, Canis lupus familiaris
Canis familiaris [6] = experiment: (§2) In vivo antagonism of cisplatin-induced emesis in dog measured as emetic episodes, twice the dose of 2.5 mg/kg in 4 dogs; assay type: functional, Canis lupus familiaris; how it was run: as §1
Canis familiaris [7] = experiment: as §2; assay type: functional, Canis lupus familiaris; how it was run: as §1; remark: listed apart in the source
Canis familiaris [8] = experiment: […] cisplatin-induced emesis in dog was measured for as stereotypy when administered iv twice daily; assay type: functional; conditions: Canis lupus familiaris
[9] = target: D(2) dopamine receptor (Canis lupus familiaris) (UniProt Q9GJU1); experiment: In vivo antagonism activity against dopamine D2 receptor was measured as emesis in dog when administered subcutaneously; assay type: functional, organism-based
Canis familiaris [10] = experiment: (§3) In vivo antagonism of cisplatin-induced emesis in dog measured as emetic episodes, twice the dose of 0.2 mg/kg in 4 dogs; assay type: functional, Canis lupus familiaris; how it was run: as §1
Canis familiaris [11] = experiment: as §3; assay type: functional, Canis lupus familiaris; how it was run: as §1; remark: listed apart in the source
Canis familiaris [12] = experiment: (§4) In vivo antagonism of cisplatin-induced emesis in dog measured as emetic episodes, twice the dose of 0.8 mg/kg in 3 dogs; assay type: functional, Canis lupus familiaris; how it was run: as §1
Canis familiaris [13] = experiment: as §4; assay type: functional, Canis lupus familiaris; how it was run: as §1; remark: listed apart in the source
Canis familiaris [14] = experiment: In vivo antagonism of cisplatin-induced emesis in dog measured as percentage protection for twice the dose of 2.5 mg/kg in 4 dogs; assay type: functional, Canis lupus familiaris; how it was run: as §1
Mustela putorius furo [15] = experiment: In vivo antagonism of cisplatin-induced emesis in ferret measured as percentage protection for twice the dose of 0.2 mg/kg in 4 ferrets; assay type: functional
How it was run: (§5)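 Nonfasted castrated male Fitch ferrets (1–1.5 kg) had jugular catheters implanted ≥48 h earlier under anesthesia. Compounds or saline were given iv twice, 5 min before and 90 min after cisplatin (12 mg/kg iv; 12 mg/mL in warm 0.9% saline). Emesis was observed up to 4 h; events within 1 min counted as one episode. Results were given as mean emetic episodes and % protection versus a pooled historical/concurrent control. t test versus saline.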

Mustela putorius furo [16] = experiment: In vivo antagonism of cisplatin-induced emesis in ferret measured as emetic episodes, twice the dose of 2.5 mg/kg in 5 ferrets; assay type: functional; how it was run: as §5
Mustela putorius furo [17] = experiment: In vivo antagonism of cisplatin-induced emesis in ferret measured as emetic episodes, twice the dose of 0.2 mg/kg in 4 ferrets; assay type: functional; how it was run: as §5
Mustela putorius furo [18] = experiment: In vivo antagonism of cisplatin-induced emesis in ferret measured as emetic episodes, twice the dose of 0.8 mg/kg in 5 ferrets; assay type: functional; how it was run: as §5
Mustela putorius furo [19] = experiment: In vivo antagonism of cisplatin-induced emesis in ferret measured as percentage protection for twice the dose of 0.8 mg/kg in 5 ferrets; assay type: functional; how it was run: as §5
Mustela putorius furo [20] = experiment: (§6) In vivo antagonism of cisplatin-induced emesis in ferret measured as percentage protection for twice the dose of 2.5 mg/kg in 5 ferrets; assay type: functional; how it was run: as §5
[21] = target: D(2) dopamine receptor (Rattus norvegicus) (UniProt P61169); experiment: In vivo antagonism activity against D2 receptor was measured as stereotypy in rat when administered subcutaneously; assay type: functional, organism-based
How it was run: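 Male Long Evans rats (275 g) were dosed sc in dilute aqueous HCl (pH 4.5-5.5) 30 min before apomorphine (1 mg/kg sc).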

[22] = target: D(2) dopamine receptor (Rattus norvegicus) (UniProt P61169); experiment: In vivo antagonistic activity against dopamine D2 receptor was measured as catalepsy in rat when administered subcutaneously; assay type: functional, organism-based
How it was run: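 Male Long Evans rats (275 g) received graded sc doses in dilute aqueous HCl (pH 4.5-5.5). They were observed 180 min for catalepsy, scored when the animal stayed stationary ≥15 s on a four-cork template.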

Mustela putorius furo [23] = experiment: as §6; assay type: functional; how it was run: as §5; remark: listed apart in the source
Mustela putorius furo [24] = experiment: antagonism of cisplatin-induced emesis in ferret measured when administered intravenously twice daily; conditions: iv
Canis familiaris [25] = experiment: In vivo antagonism of cisplatin-induced emesis in dog measured as percentage protection for twice the dose of 0.3 mg/kg in 2 dogs; assay type: functional, Canis lupus familiaris; how it was run: as §1
D(2) dopamine receptor = D(2) dopamine receptor (Rattus norvegicus, UniProt P61169); experiment: In vitro antagonistic activity against Dopamine receptor D2 was evaluated for the inhibition of [3H]spiperone binding
How it was run: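 Rat striatal membranes were prepared by differential centrifugation in 50 mM Tris pH 7.4 at 4 °C. Membrane protein (10 mg) was incubated 15 min at 37 °C with 0.1 nM [3H]spiperone and varying competitor concentrations. Buffer: 50 mM Tris HCl pH 7.5, 0.1% ascorbic acid, pargyline, 120 mM NaCl, 5 mM KCl, 2 mM CaCl2, 1 mM MgCl2. (+)-Butaclamol defined nonspecific binding. Bound ligand was collected by filtration and scintillation counted. IC50 by log-logit regression.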

Canis familiaris [26] = experiment: In vivo antagonism of cisplatin-induced emesis in dog measured as emetic episodes, twice the dose of 0.3 mg/kg in 2 dogs; assay type: functional, Canis lupus familiaris; how it was run: as §1
Mustela putorius furo [27] = experiment: In vivo antagonism of cisplatin-induced emesis in ferret measured as emetic episodes, twice the dose of 1 mg/kg and in 3 ferrets; assay type: functional; how it was run: as §5
Mustela putorius furo [28] = experiment: In vitro antagonism of cisplatin-induced emesis in ferret measured as percentage protection for twice the dose of 1 mg/kg and in 3 ferrets; assay type: functional; conditions: in the assay text read “In vivo” for “In vitro”; how it was run: as §5
Canis familiaris [29] = experiment: in vivo antagonism of cisplatin-induced emesis in dog measured as emetic episodes, twice the dose of 0.3 mg/kg in 2 dogs; assay type: functional, Canis lupus familiaris
Mustela putorius furo [30] = experiment: In vivo antagonism of cisplatin-induced emesis in ferret measured as emetic episodes, twice the dose of 3 mg/kg and in 3 ferrets; assay type: functional; how it was run: as §5
Mustela putorius furo [31] = experiment: In vivo antagonism of cisplatin-induced emesis in ferret measured as percentage protection for twice the dose of 3 mg/kg and in 3 ferrets; assay type: functional; how it was run: as §5
Canis familiaris [32] = experiment: Antagonism of cisplatin-induced emesis in dog measured as emetic episodes, twice the dose of 1 mg/kg in 2 dogs.(in vivo); assay type: functional, Canis lupus familiaris; how it was run: as §1
Canis familiaris [33] = experiment: In vivo antagonism of cisplatin-induced emesis in dog measured as percentage protection for twice the dose of 1 mg/kg in 2 dogs; assay type: functional, Canis lupus familiaris; how it was run: as §1
Canis familiaris [34] = experiment: Antagonism of cisplatin-induced emesis in dog measured as emetic episodes, twice the dose of 0.3 mg/kg in 2 dogs.(in vivo); assay type: functional, Canis lupus familiaris; how it was run: as §1

D(2) dopamine receptor (Rattus norvegicus), sequence (P61169 whole entry): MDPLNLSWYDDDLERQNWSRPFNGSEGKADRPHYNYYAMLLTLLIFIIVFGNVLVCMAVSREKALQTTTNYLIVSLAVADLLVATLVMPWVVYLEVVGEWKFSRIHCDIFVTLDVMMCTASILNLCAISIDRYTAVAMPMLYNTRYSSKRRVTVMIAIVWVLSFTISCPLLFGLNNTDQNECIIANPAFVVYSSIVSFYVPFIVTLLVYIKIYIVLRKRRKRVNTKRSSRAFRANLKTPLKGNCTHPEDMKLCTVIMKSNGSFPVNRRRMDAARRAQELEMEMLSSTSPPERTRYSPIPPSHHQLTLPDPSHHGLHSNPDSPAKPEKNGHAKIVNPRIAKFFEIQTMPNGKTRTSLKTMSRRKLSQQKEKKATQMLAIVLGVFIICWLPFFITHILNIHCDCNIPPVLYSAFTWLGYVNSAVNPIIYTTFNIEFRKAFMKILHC
D(2) dopamine receptor, sequence (P61169 whole entry): as above
D(2) dopamine receptor (Canis lupus familiaris), sequence (Q9GJU1 whole entry): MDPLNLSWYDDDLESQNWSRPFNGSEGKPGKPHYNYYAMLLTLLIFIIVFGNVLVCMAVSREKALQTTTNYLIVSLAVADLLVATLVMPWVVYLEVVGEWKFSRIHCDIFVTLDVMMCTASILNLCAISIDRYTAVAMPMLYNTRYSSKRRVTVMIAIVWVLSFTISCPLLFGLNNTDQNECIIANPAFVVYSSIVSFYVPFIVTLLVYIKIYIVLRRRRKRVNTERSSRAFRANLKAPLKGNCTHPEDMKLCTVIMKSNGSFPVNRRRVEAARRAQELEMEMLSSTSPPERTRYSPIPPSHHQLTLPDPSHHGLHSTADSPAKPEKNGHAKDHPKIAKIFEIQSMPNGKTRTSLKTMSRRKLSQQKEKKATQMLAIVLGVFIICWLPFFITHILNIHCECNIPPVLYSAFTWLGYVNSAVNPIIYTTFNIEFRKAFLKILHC

- ED50 [21]: 4 mg/kg
SMILES: CCN(CC)CCNC(=O)c1cc(Cl)c(N)cc1OC [METOCLOPRAMIDE]
- Protection (Canis familiaris [1]): 58%
- Protection (Canis familiaris [2]): 92%
- Protection (Canis familiaris [3]): 58%
- Protection (Canis familiaris [4]): 92%
- Protection (Canis familiaris [5]): 92%
- Emetic episodes (Canis familiaris [6]): 1
- Emetic episodes (Canis familiaris [7]): 1
- ED50 (Canis familiaris [8]): 0.18 mg/kg
- ED50 [9]: 0.36 mg/kg
- Emetic episodes (Canis familiaris [10]): 5
- Emetic episodes (Canis familiaris [11]): 5
- Emetic episodes (Canis familiaris [12]): 1
- Emetic episodes (Canis familiaris [13]): 1
- Protection (Canis familiaris [14]): 92%
- Protection (Mustela putorius furo [15]): 22% and 21%
- Emetic episodes (Mustela putorius furo [16]): 0.6
- Emetic episodes (Mustela putorius furo [17]): 5.5
- Emetic episodes (Mustela putorius furo [18]): 2.4
- Protection (Mustela putorius furo [19]): 73% and 66%
- Protection (Mustela putorius furo [20]): 91%
- ED50 [22]: 26 mg/kg
- Protection (Mustela putorius furo [23]): 90%
- ED50 (Mustela putorius furo [24]): 0.53 mg/kg

- IC50 (D(2) dopamine receptor): > 1 µM
- ED50 [21]: > 40 mg/kg
SMILES: CCN(CC)CCNC(=O)c1cc(Cl)c(N)cc1OC(C)(C)C(C)=O
- Protection (Canis familiaris [25]): 77%
- ED50 [9]: > 3 mg/kg
- Emetic episodes (Canis familiaris [26]): 2.7
- Emetic episodes (Mustela putorius furo [27]): 2.7
- Protection (Mustela putorius furo [28]): 62%
- ED50 [22]: > 40 mg/kg

- IC50 (D(2) dopamine receptor): > 1 µM
- ED50 [21]: > 40 mg/kg
SMILES: CCN(CC)CCNC(=O)c1cc(Cl)c(N)cc1OCC(=O)Cc1ccccc1
- Protection (Canis familiaris [25]): 0%
- ED50 [9]: > 3 mg/kg
- Emetic episodes (Canis familiaris [29]): 13
- Emetic episodes (Mustela putorius furo [30]): 0
- Protection (Mustela putorius furo [31]): 100%
- ED50 [22]: > 40 mg/kg

- IC50 (D(2) dopamine receptor): > 1 µM
- ED50 [21]: > 40 mg/kg
SMILES: CCN(CC)CCNC(=O)c1cc(Cl)c(N)cc1OCCC(C)OC (configuration not stated)
- Protection (Canis familiaris [25]): 28%
- ED50 [9]: > 3 mg/kg
- Emetic episodes (Canis familiaris [32]): 1.5
- Protection (Canis familiaris [33]): 88%
- Emetic episodes (Mustela putorius furo [30]): 1.3
- Emetic episodes (Mustela putorius furo [27]): 4.3
- Protection (Mustela putorius furo [27]): 42%
- Protection (Mustela putorius furo [31]): 82%
- ED50 [22]: > 40 mg/kg
- Emetic episodes (Canis familiaris [34]): 8.5
